Measurements: ChEMBL document CHEMBL2417539, “1-substituted (Dibenzo[b,d]thiophen-4-yl)-2-morpholino-4H-chromen-4-ones endowed with dual DNA-PK/PI3-K inhibitory activity” (J Med Chem, 2013)
Converted amounts (≈) assume the structure as drawn.

Key:
[1] = molecular target: Serine-protein kinase ATM (Homo sapiens, UniProt Q13315); experiment: Inhibition of ATM (unknown origin)
[2] = molecular target: Serine/threonine-protein kinase mTOR (Homo sapiens, UniProt P42345); experiment: Inhibition of mTOR (unknown origin)
[3] = molecular target: T1, Phosphatidylinositol 4,5-bisphosphate 3-kinase catalytic subunit delta isoform (Homo sapiens, UniProt O00329); experiment: Inhibition of PI-3K delta (unknown origin)
T1 sequence (O00329 whole entry): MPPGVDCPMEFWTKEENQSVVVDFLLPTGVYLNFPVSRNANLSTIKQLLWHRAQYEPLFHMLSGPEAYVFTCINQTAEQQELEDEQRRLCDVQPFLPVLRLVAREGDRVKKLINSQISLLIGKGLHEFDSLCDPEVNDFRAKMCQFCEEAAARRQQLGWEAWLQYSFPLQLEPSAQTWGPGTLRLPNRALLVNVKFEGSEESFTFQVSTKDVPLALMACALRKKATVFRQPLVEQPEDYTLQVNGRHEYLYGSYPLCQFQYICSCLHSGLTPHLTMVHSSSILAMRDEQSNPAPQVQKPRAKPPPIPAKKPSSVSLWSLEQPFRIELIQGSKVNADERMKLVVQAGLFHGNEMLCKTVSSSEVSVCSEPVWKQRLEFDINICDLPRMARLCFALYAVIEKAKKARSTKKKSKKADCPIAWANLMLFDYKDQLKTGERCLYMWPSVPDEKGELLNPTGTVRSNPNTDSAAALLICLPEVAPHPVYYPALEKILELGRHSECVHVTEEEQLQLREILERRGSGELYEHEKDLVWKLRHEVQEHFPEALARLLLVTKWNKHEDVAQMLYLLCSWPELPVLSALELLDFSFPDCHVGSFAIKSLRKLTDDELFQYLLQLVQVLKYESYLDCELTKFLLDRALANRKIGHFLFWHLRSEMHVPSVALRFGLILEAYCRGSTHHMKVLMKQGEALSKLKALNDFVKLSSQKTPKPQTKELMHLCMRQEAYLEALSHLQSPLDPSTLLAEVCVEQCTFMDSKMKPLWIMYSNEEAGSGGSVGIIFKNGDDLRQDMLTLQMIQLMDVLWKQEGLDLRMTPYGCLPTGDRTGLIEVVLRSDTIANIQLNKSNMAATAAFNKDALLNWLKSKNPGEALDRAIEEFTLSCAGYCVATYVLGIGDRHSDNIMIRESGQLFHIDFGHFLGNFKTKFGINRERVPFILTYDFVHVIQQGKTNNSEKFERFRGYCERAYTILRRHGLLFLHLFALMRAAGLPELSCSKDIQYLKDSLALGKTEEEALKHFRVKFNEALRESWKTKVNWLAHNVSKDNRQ

[4] = molecular target: Serine/threonine-protein kinase ATR (Homo sapiens, UniProt Q13535); experiment: Inhibition of ATR (unknown origin)
HeLa [5] = experiment: Antiproliferative activity against human HeLa cells assessed as cell survival ratio at 0.1 uM treated 1 hr before 2Gy ionizing radiation measured after 6 to 8 days by DMR clonogenic assay; assay type: functional
Method in brief: (§1)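 HeLa cells seeded in 6-well dishes, incubated overnight at 37 °C/5% CO2, pre-treated 1 h with vehicle or inhibitor (0.1 or 0.5 μM), then given 2 Gy X-ray IR and held overnight. Medium then replaced without compound and culture continued 6-8 days. Colonies Giemsa-stained and counted automatically. DMR = % survival (vehicle, 2 Gy) / % survival (compound, 2 Gy).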

Cytochrome P450 3A4 = Cytochrome P450 3A4 (Homo sapiens, UniProt P08684); experiment: Inhibition of CYP3A4 (unknown origin); assay type: ADME
Cytochrome P450 3A4, sequence (P08684 whole entry): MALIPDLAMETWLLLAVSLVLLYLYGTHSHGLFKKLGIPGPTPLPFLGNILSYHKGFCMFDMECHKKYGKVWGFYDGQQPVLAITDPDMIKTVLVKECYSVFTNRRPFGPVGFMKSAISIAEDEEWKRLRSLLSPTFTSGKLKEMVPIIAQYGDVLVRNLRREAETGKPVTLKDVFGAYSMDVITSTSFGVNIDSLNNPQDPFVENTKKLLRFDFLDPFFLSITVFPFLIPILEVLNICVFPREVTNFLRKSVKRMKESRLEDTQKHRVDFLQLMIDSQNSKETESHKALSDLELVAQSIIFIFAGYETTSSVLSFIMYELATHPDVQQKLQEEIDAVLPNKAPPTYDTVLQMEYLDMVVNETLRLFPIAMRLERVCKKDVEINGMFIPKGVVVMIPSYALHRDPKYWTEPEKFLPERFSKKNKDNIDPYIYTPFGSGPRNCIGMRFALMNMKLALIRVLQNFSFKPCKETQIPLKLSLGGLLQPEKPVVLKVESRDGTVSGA

[6] = Fraction unbound in human Plasma; assay type: ADME, cell-free
Cytochrome P450 1A2 = molecular target: T2, Cytochrome P450 1A2 (Homo sapiens, UniProt P05177); experiment: Inhibition of CYP1A2 (unknown origin); assay type: ADME
T2 sequence (P05177 whole entry): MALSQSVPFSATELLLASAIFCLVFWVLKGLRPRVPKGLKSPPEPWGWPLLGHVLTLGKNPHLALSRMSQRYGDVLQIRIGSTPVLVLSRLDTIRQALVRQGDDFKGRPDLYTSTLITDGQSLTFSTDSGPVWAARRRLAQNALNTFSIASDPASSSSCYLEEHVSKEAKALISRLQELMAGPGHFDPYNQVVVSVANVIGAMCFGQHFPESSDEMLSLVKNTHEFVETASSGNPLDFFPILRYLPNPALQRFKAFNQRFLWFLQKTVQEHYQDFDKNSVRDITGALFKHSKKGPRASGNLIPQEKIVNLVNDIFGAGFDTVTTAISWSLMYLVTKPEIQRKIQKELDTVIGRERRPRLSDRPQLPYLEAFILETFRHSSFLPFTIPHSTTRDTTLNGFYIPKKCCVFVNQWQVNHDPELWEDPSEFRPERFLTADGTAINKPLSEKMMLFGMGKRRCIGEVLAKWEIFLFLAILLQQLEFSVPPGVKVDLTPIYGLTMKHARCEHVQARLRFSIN

[7] = Aqueous solubility of the compound at pH 7.4; assay type: physicochemical; details: buffer
[8] = molecular target: Voltage-gated inwardly rectifying potassium channel KCNH2 (Homo sapiens, UniProt Q12809); experiment: Inhibition of human ERG expressed in cisapride treated CHO cells by Ion Works assay
[9] = Lipophilicity, log D of the compound; assay type: physicochemical; details: octanol/water
Cytochrome P450 2C19 = Cytochrome P450 2C19 (Homo sapiens, UniProt P33261); experiment: Inhibition of CYP2C19 (unknown origin); assay type: ADME
HeLa [10] = experiment: Antiproliferative activity against human HeLa cells assessed as cell survival ratio at 0.5 uM treated 1 hr before 2Gy ionizing radiation measured after 6 to 8 days by DMR clonogenic assay; assay type: functional; method in brief: as §1
[11] = molecular target: T3, DNA-dependent protein kinase catalytic subunit (Homo sapiens, UniProt P78527); experiment: Inhibition of human DNA-PK using GST-tagged p53N66 as substrate after 1 hr by ELISA-based chemiluminiscence assay
T3 sequence (P78527 whole entry): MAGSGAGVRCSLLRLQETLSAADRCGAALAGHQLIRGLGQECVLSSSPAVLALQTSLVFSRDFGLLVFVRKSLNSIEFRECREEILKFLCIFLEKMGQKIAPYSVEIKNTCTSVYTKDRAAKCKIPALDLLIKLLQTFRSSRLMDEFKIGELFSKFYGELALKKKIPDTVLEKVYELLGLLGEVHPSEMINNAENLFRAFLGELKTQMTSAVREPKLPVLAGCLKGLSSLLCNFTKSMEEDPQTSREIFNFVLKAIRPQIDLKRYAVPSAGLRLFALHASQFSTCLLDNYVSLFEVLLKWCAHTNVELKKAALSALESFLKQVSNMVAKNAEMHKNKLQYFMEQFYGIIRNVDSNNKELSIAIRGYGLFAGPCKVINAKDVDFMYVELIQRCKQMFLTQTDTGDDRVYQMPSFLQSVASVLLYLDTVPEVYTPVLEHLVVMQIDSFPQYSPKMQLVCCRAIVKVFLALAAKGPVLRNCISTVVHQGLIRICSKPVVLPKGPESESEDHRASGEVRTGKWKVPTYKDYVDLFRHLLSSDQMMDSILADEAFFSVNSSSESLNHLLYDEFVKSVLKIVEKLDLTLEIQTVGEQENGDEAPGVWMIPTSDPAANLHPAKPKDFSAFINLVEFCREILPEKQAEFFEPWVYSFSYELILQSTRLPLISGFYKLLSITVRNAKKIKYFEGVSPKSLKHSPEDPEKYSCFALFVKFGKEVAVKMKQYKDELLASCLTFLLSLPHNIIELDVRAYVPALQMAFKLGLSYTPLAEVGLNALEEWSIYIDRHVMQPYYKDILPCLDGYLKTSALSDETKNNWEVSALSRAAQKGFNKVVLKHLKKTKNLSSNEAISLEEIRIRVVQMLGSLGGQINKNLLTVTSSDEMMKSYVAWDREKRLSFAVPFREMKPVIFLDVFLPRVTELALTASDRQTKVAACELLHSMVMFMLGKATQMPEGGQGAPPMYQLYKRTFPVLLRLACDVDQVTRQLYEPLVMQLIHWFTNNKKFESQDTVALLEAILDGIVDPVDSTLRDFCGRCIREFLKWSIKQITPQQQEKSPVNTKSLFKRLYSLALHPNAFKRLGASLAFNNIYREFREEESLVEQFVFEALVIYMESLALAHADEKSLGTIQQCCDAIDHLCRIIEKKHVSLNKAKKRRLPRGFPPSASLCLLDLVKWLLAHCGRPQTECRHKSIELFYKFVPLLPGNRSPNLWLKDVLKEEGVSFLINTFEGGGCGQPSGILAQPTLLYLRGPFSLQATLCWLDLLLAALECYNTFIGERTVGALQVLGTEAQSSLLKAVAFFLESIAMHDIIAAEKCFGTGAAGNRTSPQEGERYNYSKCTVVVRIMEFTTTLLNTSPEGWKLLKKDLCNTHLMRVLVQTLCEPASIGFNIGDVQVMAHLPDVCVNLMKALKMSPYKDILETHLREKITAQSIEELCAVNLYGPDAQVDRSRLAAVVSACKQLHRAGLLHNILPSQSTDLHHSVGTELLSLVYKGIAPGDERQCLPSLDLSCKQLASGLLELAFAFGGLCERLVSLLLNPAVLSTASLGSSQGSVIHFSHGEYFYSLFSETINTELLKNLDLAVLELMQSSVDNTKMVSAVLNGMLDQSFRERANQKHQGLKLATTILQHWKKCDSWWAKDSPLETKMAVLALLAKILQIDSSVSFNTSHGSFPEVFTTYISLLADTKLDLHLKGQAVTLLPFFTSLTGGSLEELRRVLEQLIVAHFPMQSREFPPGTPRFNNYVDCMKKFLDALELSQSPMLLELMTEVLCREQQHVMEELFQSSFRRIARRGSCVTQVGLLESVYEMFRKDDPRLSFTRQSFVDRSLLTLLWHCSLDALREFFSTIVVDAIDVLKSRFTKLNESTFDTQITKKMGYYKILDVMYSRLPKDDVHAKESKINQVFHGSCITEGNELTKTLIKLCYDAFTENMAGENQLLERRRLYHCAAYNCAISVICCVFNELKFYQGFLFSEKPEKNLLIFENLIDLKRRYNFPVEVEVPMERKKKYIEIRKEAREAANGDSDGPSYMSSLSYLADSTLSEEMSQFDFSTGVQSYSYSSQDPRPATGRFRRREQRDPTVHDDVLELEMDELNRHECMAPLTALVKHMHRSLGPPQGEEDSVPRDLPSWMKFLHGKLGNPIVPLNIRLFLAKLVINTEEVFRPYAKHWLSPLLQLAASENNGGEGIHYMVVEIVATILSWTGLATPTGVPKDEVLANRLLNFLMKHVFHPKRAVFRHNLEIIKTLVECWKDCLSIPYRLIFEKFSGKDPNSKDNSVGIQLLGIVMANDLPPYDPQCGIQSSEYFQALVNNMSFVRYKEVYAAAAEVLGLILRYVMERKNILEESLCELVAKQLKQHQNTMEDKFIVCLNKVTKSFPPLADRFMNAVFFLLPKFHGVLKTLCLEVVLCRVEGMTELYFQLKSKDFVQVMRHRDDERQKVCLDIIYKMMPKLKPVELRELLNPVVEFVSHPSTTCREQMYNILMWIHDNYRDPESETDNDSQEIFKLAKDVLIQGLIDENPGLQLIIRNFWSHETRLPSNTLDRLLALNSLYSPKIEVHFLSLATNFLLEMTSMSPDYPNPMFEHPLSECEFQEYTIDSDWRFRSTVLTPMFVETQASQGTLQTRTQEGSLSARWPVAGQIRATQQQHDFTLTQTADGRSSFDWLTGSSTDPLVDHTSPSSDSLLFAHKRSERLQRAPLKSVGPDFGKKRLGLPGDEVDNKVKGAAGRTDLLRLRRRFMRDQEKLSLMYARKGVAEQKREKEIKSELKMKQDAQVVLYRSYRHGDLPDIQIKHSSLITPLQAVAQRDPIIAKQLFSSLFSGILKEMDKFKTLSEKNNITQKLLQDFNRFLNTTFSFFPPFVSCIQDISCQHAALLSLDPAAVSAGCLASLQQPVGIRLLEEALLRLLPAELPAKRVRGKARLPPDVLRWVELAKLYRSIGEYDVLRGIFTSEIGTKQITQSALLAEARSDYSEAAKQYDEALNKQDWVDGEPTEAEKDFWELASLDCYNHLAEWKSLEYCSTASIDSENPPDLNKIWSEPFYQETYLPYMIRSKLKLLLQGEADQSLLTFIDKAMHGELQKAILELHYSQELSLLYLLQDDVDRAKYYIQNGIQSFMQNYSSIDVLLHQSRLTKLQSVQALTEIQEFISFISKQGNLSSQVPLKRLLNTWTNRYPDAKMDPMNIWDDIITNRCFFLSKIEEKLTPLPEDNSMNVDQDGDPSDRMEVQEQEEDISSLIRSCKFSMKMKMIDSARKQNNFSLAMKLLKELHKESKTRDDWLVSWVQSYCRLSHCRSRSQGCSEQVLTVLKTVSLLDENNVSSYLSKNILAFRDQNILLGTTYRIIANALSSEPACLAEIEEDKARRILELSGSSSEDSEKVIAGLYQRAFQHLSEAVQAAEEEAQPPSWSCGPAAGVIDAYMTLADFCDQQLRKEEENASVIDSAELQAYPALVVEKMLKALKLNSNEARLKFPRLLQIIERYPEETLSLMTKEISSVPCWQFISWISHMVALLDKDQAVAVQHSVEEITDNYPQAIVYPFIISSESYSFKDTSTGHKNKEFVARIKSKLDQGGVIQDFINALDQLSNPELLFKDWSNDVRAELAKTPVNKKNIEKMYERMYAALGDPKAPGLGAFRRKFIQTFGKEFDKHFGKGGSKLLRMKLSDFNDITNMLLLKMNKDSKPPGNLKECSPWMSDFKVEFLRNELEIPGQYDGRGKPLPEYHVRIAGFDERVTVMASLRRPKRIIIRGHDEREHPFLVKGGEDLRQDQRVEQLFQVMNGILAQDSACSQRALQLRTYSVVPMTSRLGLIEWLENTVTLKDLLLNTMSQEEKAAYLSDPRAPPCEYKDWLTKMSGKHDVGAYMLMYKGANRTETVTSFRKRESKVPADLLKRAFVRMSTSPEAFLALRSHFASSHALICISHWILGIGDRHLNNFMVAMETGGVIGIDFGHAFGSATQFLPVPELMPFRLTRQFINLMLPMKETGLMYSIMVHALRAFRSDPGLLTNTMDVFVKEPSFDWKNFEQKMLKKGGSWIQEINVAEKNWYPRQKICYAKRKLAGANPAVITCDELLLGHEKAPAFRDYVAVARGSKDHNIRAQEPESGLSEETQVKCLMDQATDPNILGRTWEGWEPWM

Cytochrome P450 2D6 = Cytochrome P450 2D6 (Homo sapiens, UniProt P10635); experiment: Inhibition of CYP2D6 (unknown origin); assay type: ADME
Cytochrome P450 2C9 = Cytochrome P450 2C9 (Homo sapiens, UniProt P11712); experiment: Inhibition of CYP2C9 (unknown origin); assay type: ADME
Cytochrome P450 2C9, sequence (P11712 whole entry): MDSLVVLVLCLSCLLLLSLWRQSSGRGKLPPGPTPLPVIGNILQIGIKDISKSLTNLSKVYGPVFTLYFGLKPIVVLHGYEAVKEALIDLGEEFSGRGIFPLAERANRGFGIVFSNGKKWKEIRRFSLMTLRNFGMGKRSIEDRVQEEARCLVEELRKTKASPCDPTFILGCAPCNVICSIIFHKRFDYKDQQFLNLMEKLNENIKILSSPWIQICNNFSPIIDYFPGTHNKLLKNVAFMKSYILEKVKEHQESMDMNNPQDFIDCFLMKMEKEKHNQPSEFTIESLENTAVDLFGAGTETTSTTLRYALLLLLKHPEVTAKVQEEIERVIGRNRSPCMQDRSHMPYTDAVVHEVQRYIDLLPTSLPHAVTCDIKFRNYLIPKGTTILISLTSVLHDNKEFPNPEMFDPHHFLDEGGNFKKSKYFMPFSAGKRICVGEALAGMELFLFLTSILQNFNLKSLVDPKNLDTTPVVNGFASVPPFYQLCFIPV

[12] = molecular target: T3, DNA-dependent protein kinase catalytic subunit; experiment: Inhibition of DNA-PK autophosphorylation at S2056 in human HeLa cells; assay type: cell-based

Row | Compound | Ratio (HeLa [5]) | Ratio (HeLa [10]) | IC50 [11] [nM] | also measured
1 | O=c1cc(N2CCOCC2)oc2c(-c3ccccc3)cccc12 [LY-294002] | – | – | – | IC50 [1]: > 10000 nM; IC50 [2]: 2800 nM; IC50 [3]: 220 nM; IC50 [4]: > 10000 nM
2 | CN1CCN(CC(=O)Nc2ccc(-c3cccc4c(=O)cc(N5CCOCC5)oc34)c3sc4ccccc4c23)CC1 | 2.4 | 7.4 | 12 | IC50 (Cytochrome P450 3A4): > 10000 nM; fraction unbound [6]: 0.036; IC50 (Cytochrome P450 1A2): > 10000 nM; solubility [7]: 5 µM (≈ 2.84 µg/mL); IC50 [8]: > 10000 nM; logD [9]: 3; IC50 (Cytochrome P450 2C19): > 10000 nM; IC50 (Cytochrome P450 2D6): > 10000 nM; IC50 (Cytochrome P450 2C9): > 10000 nM; EC50 [12]: 426 nM
3 | O=C(CN1CCN(CCOCCO)CC1)Nc1ccc(-c2cccc3c(=O)cc(N4CCOCC4)oc23)c2sc3ccccc3c12 | 1.6 | 3.2 | 6 | –
4 | COC(=O)[C@H](CO)NCCOc1ccc(-c2cccc3c(=O)cc(N4CCOCC4)oc23)c2sc3ccccc3c12 | 2.9 | 10.5 | 2 | –
5 | O=C(CCN1CCN(c2ccccn2)CC1)Nc1ccc(-c2cccc3c(=O)cc(N4CCOCC4)oc23)c2sc3ccccc3c12 | 1.5 | 4.4 | 24 | –
6 | CN1CCCN(C(=O)COc2ccc(-c3cccc4c(=O)cc(N5CCOCC5)oc34)c3sc4ccccc4c23)CC1 | 1.1 | 2 | 44 | –
7 | COc1ccc(CNCC(=O)Nc2ccc(-c3cccc4c(=O)cc(N5CCOCC5)oc34)c3sc4ccccc4c23)cc1 | 1.4 | 6.8 | 38 | –
8 | O=C(CCN1CCNCC1)Nc1ccc(-c2cccc3c(=O)cc(N4CCOCC4)oc23)c2sc3ccccc3c12 | 1 | 1.5 | 37 | –
9 | O=C(CCNCCN1CCOCC1)Nc1ccc(-c2cccc3c(=O)cc(N4CCOCC4)oc23)c2sc3ccccc3c12 | 1.3 | 1.9 | 6 | –
10 | O=C(CN1CCCN(CCO)CC1)Nc1ccc(-c2cccc3c(=O)cc(N4CCOCC4)oc23)c2sc3ccccc3c12 | 1.2 | 3.3 | 30 | –
11 | CN1CCCN(CCOc2ccc(-c3cccc4c(=O)cc(N5CCOCC5)oc34)c3sc4ccccc4c23)CC1 | 1.5 | 3.6 | 10 | –
12 | CC(=O)N1CCN(CCOc2ccc(-c3cccc4c(=O)cc(N5CCOCC5)oc34)c3sc4ccccc4c23)CC1 | – | – | 2 | fraction unbound [6]: 0.0049; EC50 [12]: 166 nM
13 | CN1CCN(C(=O)COc2ccc(-c3cccc4c(=O)cc(N5CCOCC5)oc34)c3sc4ccccc4c23)CC1 | 1.1 | 1.8 | 29 | –
14 | C[C@@H]1CN(CCC(=O)Nc2ccc(-c3cccc4c(=O)cc(N5CCOCC5)oc34)c3sc4ccccc4c23)C[C@H](C)O1 | 2.4 | 9.3 | 9 | –
15 | C[C@@H]1CN(CC(=O)Nc2ccc(-c3cccc4c(=O)cc(N5CCOCC5)oc34)c3sc4ccccc4c23)C[C@H](C)O1 | 1.3 | 8.2 | 4 | –
16 | O=C(CCNCCN1CCNC1=O)Nc1ccc(-c2cccc3c(=O)cc(N4CCOCC4)oc23)c2sc3ccccc3c12 | 1.1 | 0.9 | 6 | –
17 | CC(=O)N1CCN(CC(=O)Nc2ccc(-c3cccc4c(=O)cc(N5CCOCC5)oc34)c3sc4ccccc4c23)CC1 | 1.4 | 4.8 | 5 | –

Row | Compound | Ratio (HeLa [5]) | Ratio (HeLa [10]) | IC50 [11] [nM] | also measured
18 | O=C(CN1CCNCC1)Nc1ccc(-c2cccc3c(=O)cc(N4CCOCC4)oc23)c2sc3ccccc3c12 | 1.4 | 5 | 24 | –
19 | O=c1cc(N2CCOCC2)oc2c(-c3ccc(OCCN4CCCCC4)c4c3sc3ccccc34)cccc12 | 1.4 | 3.5 | 20 | –
20 | O=C(CCNCCN1CCCCC1)Nc1ccc(-c2cccc3c(=O)cc(N4CCOCC4)oc23)c2sc3ccccc3c12 | 1 | 3.3 | 33 | –
21 | NCCNCC(=O)Nc1ccc(-c2cccc3c(=O)cc(N4CCOCC4)oc23)c2sc3ccccc3c12 | 1.1 | 1.5 | 16 | –
22 | O=c1cc(N2CCOCC2)oc2c(-c3ccc(OCCN4CCOCC4)c4c3sc3ccccc34)cccc12 | 1.5 | 6.4 | 8 | –
23 | CN1CCCN(CCC(=O)Nc2ccc(-c3cccc4c(=O)cc(N5CCOCC5)oc34)c3sc4ccccc4c23)CC1 | 1.1 | 2.6 | 41 | –
24 | CN(C)CCN1CCN(CC(=O)Nc2ccc(-c3cccc4c(=O)cc(N5CCOCC5)oc34)c3sc4ccccc4c23)CC1 | 1.7 | 5.9 | 10 | –
25 | CCN1CCCC1CNCCC(=O)Nc1ccc(-c2cccc3c(=O)cc(N4CCOCC4)oc23)c2sc3ccccc3c12 (stereo not given) | 1.2 | 1.7 | 49 | –
26 | O=C(CN1CCCNCC1)Nc1ccc(-c2cccc3c(=O)cc(N4CCOCC4)oc23)c2sc3ccccc3c12 | 1.4 | 1.5 | 22 | –
27 | CCN(CCC(=O)Nc1ccc(-c2cccc3c(=O)cc(N4CCOCC4)oc23)c2sc3ccccc3c12)Cc1ccncc1 | 1 | 1.6 | 31 | –
28 | O=C(CCN1CCN(CCOCCO)CC1)Nc1ccc(-c2cccc3c(=O)cc(N4CCOCC4)oc23)c2sc3ccccc3c12 | 1.1 | 1 | 29 | –
29 | CC(C)N1CCN(CCC(=O)Nc2ccc(-c3cccc4c(=O)cc(N5CCOCC5)oc34)c3sc4ccccc4c23)CC1 | 1.2 | 3.6 | 37 | –
30 | COc1ccc(CNCCC(=O)Nc2ccc(-c3cccc4c(=O)cc(N5CCOCC5)oc34)c3sc4ccccc4c23)cc1 | 1.7 | 7.2 | 9 | –
31 | O=C(CNCCN1CCNC1=O)Nc1ccc(-c2cccc3c(=O)cc(N4CCOCC4)oc23)c2sc3ccccc3c12 | 1.2 | 1.2 | 7 | –
32 | CC(C)N1CCN(C(=O)COc2ccc(-c3cccc4c(=O)cc(N5CCOCC5)oc34)c3sc4ccccc4c23)CC1 | 1.3 | 3.1 | 16 | –
33 | O=C(CN1CCN(c2ccc(F)cc2)CC1)Nc1ccc(-c2cccc3c(=O)cc(N4CCOCC4)oc23)c2sc3ccccc3c12 | 1 | 4.9 | 15 | –
